Source: ChEMBL document CHEMBL3526048, “In vitro metabolism of rivoglitazone, a novel peroxisome proliferator-activated receptor γ agonist, in rat, monkey, and human liver microsomes and freshly isolated hepatocytes” (Drug Metab Dispos, 2011)

Assays:
[1] = Drug metabolism in monkey hepatocytes assessed as formation of 5-hydroxy-5-(4-((6-methoxy-1-methyl-1H-benzo[d]imidazol-2-yl)methoxy)benzyl)thiazolidine-2,4-dione at 30 uM after 3 hrs by radio-HPLC/LC-MS/MS analysis in presence of NADPH-generating system and NADPH-generating system/SAM; settings: cynomolgus monkey
Cytochrome P450 2C8 = target: T1, Cytochrome P450 2C8 (Homo sapiens, UniProt P10632); assay: (§1) Activity of human CYP2C8 expressed in microsomes isolated from baculovirus infected insect cell assessed as enzyme-mediated 2-mercapto-3-(4-((6-methoxy-1-methyl-1H-benzo[d]imidazol-2-yl)methoxy)phenyl)propanoic acid formation at 20 uM after 2 hrs by radio-HPLC/LC-MS/MS analysis in presence of NADPH-generating system; assay type: ADME
T1 sequence (P10632 whole entry): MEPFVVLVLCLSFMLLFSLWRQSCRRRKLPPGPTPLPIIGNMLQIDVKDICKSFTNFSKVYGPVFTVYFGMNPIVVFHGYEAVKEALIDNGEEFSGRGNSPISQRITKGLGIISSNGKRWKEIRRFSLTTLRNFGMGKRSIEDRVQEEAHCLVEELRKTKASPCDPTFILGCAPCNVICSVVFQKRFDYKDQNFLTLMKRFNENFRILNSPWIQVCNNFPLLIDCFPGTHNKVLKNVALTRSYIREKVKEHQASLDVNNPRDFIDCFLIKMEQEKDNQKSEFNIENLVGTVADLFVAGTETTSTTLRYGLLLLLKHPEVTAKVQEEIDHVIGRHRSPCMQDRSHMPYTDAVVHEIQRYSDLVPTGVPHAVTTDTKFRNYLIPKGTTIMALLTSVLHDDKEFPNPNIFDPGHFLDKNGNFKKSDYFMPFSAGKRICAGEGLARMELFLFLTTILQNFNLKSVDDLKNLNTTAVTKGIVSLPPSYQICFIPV
Procedure, shortened: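 Baculovirus/insect-cell microsomes expressing single human CYPs, 1 mg/ml protein, with 50 mM potassium phosphate (pH 7.4) or 100 mM Tris-HCl (pH 7.5). NADPH-generating system: 2 mM NADP⁺, 20 mM glucose 6-phosphate, 2 units/ml G6PDH, 10 mM MgCl₂. [¹⁴C]rivoglitazone at 20 μM, 2 h at 37°C with shaking. Control used insect-cell control supersomes. Stopped with acetonitrile; supernatant concentrated under nitrogen; metabolites analysed by radio-HPLC, LC-MS and LC-MS/MS.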

Liver microsome [2] = assay: Drug metabolism in Sprague-Dawley rat liver microsomes assessed as formation of 5-hydroxy-5-(4-((6-methoxy-1-methyl-1H-benzo[d]imidazol-2-yl)methoxy)benzyl)thiazolidine-2,4-dione at 20 uM after 2 hrs by radio-HPLC/LC-MS/MS analysis in presence of NADPH-generating system and NADPH-generating system/SAM; assay type: ADME
[3] = target: T2, UDP-glucuronosyltransferase 2B15 (Homo sapiens, UniProt P54855); assay: Activity of human UGT2B15 expressed in microsomes isolated from baculovirus infected insect cell assessed as enzyme-mediated (2S,3S,4S,5R,6R)-6-((1-carboxy-2-(4-((6-methoxy-1-methyl-1H-benzo[d]imidazol-2-yl)methoxy)phenyl)ethylthio)carbonylamino)-3,4,5-trihydroxytetrahydro-2H-pyran-2-carboxylic acid formation at 20 uM after 4 hrs by radio-HPLC/LC-MS/MS analysis in presence of UDPGA; assay type: ADME
T2 sequence (P54855 whole entry): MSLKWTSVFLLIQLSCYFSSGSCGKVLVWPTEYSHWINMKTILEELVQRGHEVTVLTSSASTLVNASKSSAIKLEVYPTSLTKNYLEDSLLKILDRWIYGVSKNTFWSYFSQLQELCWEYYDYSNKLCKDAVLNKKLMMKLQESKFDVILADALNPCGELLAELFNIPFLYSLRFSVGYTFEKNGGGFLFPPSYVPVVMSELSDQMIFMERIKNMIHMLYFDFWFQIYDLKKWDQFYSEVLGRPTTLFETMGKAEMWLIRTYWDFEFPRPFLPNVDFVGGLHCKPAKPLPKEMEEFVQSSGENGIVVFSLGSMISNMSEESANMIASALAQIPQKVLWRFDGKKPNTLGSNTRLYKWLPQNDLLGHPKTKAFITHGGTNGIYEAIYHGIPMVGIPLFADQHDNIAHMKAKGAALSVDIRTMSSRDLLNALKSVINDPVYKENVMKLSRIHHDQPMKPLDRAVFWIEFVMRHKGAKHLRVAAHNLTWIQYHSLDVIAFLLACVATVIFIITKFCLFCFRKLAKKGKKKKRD

Liver microsome [4] = assay: Drug metabolism in Sprague-Dawley rat liver microsomes assessed as formation of 3-(4-((6-methoxy-1-methyl-1H-benzo[d]imidazol-2-yl)methoxy)phenyl)-2-(methylthio)propanoic acid at 20 uM after 2 to 4 hrs by radio-HPLC/LC-MS/MS analysis in presence of NADPH-generating system/SAM and UDPGA/SAM; assay type: ADME
Cytochrome P450 3A4 = Cytochrome P450 3A4 (Homo sapiens, UniProt P08684); assay: as §1, with “CYP3A4” for “CYP2C8”; assay type: ADME
Procedure, shortened: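 Baculovirus-insect-cell microsomes expressing the human CYP (1 mg/ml protein) were incubated with [14C]rivoglitazone (20 μM) in 50 mM potassium phosphate (pH 7.4) or 100 mM Tris-HCl (pH 7.5) with an NADPH-generating system (2 mM NADP+, 20 mM glucose 6-phosphate, 2 units/ml G6PDH, 10 mM MgCl2) for 2 h at 37°C. Insect-cell control supersomes served as the control. Reactions were stopped with acetonitrile, and the concentrated supernatants were analysed by radio-HPLC, LC-MS and LC-MS/MS.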

[5] = target: T3, UDP-glucuronosyltransferase 1A7 (Homo sapiens, UniProt Q9HAW7); assay: Activity of human UGT1A7 expressed in microsomes isolated from baculovirus infected insect cell assessed as enzyme-mediated 2-mercapto-3-(4-((6-methoxy-1-methyl-1H-benzo[d]imidazol-2-yl)methoxy)phenyl)propanoic acid formation at 20 uM after 4 hrs by radio-HPLC/LC-MS/MS analysis in presence of UDPGA; assay type: ADME
T3 sequence (Q9HAW7 whole entry): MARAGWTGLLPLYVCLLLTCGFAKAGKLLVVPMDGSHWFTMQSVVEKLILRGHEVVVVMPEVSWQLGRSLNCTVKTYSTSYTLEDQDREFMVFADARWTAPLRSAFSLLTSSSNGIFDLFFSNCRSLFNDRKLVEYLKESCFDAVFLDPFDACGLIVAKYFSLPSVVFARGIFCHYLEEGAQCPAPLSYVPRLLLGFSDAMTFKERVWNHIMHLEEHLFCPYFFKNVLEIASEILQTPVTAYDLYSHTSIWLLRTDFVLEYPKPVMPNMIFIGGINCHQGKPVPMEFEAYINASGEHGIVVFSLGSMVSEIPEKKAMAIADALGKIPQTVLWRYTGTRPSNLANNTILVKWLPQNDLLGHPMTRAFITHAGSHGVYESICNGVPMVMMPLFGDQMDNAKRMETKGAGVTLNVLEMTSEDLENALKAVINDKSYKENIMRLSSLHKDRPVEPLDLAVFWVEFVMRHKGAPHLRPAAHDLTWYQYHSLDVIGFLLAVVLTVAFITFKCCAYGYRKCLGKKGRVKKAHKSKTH

Hepatocyte = assay: Drug level in rat hepatocytes treated with [14C]-rivoglitazone at 30 uM after 3 hrs by radio-HPLC/LC-MS/MS analysis in presence of UDPGA, UDPGA/SAM and NADPH-generating system; assay type: ADME, cell-based

Cytochrome P450 3A4, sequence (P08684 whole entry): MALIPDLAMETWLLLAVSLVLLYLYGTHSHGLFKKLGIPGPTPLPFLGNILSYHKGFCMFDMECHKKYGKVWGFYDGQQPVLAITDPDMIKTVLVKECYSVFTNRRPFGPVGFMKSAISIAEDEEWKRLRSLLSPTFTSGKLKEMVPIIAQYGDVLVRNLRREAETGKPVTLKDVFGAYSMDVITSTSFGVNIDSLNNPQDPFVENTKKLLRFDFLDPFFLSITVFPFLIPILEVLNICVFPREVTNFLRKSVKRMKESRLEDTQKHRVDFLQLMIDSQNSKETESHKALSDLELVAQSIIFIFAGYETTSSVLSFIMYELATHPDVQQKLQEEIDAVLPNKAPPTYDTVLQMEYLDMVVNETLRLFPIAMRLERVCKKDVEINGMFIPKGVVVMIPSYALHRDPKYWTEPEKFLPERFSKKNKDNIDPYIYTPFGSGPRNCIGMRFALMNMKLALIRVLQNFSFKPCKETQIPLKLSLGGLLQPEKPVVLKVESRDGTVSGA

Drug metabolism [1] | Drug metabolism (Cytochrome P450 2C8) | Drug metabolism (Liver microsome [2]) | Drug metabolism [3] | Drug metabolism (Liver microsome [4]) | Drug metabolism (Cytochrome P450 3A4) | Drug metabolism [5] | Drug metabolism (Hepatocyte) | Structure (SMILES)
metabolite_detected | metabolite_detected | metabolite_detected | metabolite_not_detected | metabolite_detected | metabolite_detected | metabolite_not_detected | – | COc1ccc2nc(COc3ccc(C[14CH]4SC(=O)NC4=O)cc3)n(C)c2c1.Cl (racemic)
– | – | – | – | – | – | – | metabolite_not_detected | COc1ccc2nc(COc3ccc(CC(S)C(=O)O)cc3)n(C)c2c1 (stereo not drawn)
